The values below come from ChEMBL document CHEMBL3414433, “Discovery and profiling of a selective and efficacious Syk inhibitor” (J Med Chem, 2015).

SMILES strings stand for the structures.

The target in one series is hERG (KCNH2) (Homo sapiens, UniProt Q12809). Kind of series: Inhibition of human ERG at 10 uM by manual patch clamp assay relative to control. For orientation: Patch clamp records ionic current or voltage across a cell membrane.
Series [1] has as its system Rattus norvegicus. Briefly: Dose normalized AUC in Sprague-Dawley rat at 1 mg/kg, iv administered as cassette dosing. To be noted: in vivo. The series is classed as ADME, organism-based. The arrangement: dose 1 mg/kg, route intravenous. In outline: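 Rat PK: i.v. 1 mg/kg in NMP/PEG200 (3:7); p.o. 3 mg/kg in CMC/water/Tween (0.5:99:0.5). Exposure values dose normalized.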

Series [2] addresses Mitotic checkpoint serine/threonine-protein kinase BUB1 (Homo sapiens, UniProt O43683). Briefly: Competitive binding affinity to human BUB1.
Series [3] deals with T1, Mitogen-activated protein kinase kinase kinase 2 (Homo sapiens, UniProt Q9Y2U5).
T1 sequence (Q9Y2U5 whole entry): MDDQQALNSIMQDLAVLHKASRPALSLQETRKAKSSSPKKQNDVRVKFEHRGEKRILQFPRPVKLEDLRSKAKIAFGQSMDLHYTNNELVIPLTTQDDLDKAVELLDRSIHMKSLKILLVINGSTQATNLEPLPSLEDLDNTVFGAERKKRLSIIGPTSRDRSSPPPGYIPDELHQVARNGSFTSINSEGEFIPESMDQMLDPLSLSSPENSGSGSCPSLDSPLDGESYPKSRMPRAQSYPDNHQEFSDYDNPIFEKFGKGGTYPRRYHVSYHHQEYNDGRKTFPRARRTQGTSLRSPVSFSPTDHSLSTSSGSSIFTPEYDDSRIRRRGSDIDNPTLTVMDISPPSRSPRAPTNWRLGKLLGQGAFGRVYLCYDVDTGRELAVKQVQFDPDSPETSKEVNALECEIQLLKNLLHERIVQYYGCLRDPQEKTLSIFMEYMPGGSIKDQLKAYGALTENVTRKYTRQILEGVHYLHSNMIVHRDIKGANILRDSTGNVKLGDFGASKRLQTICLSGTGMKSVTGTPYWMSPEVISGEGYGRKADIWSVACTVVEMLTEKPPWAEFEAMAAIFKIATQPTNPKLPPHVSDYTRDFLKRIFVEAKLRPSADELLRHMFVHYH
Briefly: Competitive binding affinity to human MAP3K2.

For series [4], the target named is Serine/threonine-protein kinase PAK 6 (Homo sapiens, UniProt Q9NQU5). Kind of series: Competitive binding affinity to human PAK6.
Chain of Serine/threonine-protein kinase PAK 6 (Q9NQU5 whole entry): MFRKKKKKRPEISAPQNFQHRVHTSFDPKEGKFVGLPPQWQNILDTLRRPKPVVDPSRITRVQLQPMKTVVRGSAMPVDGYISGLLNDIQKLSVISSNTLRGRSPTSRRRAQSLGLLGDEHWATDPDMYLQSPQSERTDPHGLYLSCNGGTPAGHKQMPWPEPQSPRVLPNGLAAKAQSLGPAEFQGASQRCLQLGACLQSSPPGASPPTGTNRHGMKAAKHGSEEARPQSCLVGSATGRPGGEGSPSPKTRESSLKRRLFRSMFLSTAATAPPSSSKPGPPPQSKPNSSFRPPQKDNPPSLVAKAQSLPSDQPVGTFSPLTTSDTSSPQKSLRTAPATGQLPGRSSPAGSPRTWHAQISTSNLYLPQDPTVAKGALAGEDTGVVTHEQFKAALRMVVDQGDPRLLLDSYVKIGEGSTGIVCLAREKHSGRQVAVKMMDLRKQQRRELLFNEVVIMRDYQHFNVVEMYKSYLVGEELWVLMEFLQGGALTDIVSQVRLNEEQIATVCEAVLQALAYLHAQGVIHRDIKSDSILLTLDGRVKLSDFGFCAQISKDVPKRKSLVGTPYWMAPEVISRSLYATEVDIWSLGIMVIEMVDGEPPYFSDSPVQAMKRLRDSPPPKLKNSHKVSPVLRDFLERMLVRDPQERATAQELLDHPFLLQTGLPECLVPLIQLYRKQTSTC
Series [5] concerns the target T2, Tyrosine-protein kinase ZAP-70 (Homo sapiens, UniProt P43403).
T2 sequence (P43403 whole entry): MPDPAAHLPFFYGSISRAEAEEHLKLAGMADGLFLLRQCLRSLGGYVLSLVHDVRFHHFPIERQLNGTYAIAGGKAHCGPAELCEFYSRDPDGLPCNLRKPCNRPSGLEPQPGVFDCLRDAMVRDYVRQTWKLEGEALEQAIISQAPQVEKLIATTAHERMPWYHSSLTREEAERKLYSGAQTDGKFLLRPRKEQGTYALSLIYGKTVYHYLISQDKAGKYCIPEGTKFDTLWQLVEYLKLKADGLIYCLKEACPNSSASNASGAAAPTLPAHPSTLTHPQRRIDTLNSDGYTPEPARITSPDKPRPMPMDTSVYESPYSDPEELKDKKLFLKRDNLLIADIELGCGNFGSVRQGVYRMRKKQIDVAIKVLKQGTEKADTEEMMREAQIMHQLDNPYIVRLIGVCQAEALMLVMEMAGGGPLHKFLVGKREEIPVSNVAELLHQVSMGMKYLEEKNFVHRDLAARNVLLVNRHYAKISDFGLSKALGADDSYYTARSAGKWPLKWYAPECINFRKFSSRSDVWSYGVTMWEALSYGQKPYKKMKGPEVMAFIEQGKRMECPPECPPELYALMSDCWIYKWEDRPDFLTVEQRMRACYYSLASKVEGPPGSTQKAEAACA
Briefly: Inhibition of ZAP70 in anti-CD3 stimulated human Jurkat T cells assessed as SLP76 phosphorylation at Y128 preincubated for 30 mins followed by anti-CD3 stimulation measured after 2 mins by FACS analysis. It is filed as cell-based. In outline: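 Jurkat T cells washed in RPMI/0.1% FCS, preincubated with compound 30 min at 37 °C, stimulated with anti-TCR OKT3 (30 μg/mL final) 2 min at 37 °C, fixed in 2% PFA, permeabilized in 90% methanol, stained anti-SLP76 pY128 80 min at RT; flow cytometry. IC50 from factor F = MFI × percent positive cells.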
(A flow cytometer gives signals particle by particle.)

Series [6] can be described thus: Volume of distribution at steady state in Beagle dog at 0.1 mg/kg, iv and 0.3 mg/kg, po. The series is classed as ADME, organism-based, Canis lupus familiaris. The note with it: in vivo, read-out: Vdss. Put shortly:
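Beagle dogs dosed one-in-one. The i.v. dose was 0.1 mg/kg in NMP/PEG200 (3:7), and the p.o. dose was 0.3 mg/kg in MC/water (0.5:99.5). Blood levels were followed after each route.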

Series [7] can be described thus: Drug uptake in blood of Lewis rat collagen-induced arthritis model at 3 mg/kg, po qd administered on day 15 post immunization measured at 8 hrs on day 18. The series is classed as ADME, organism-based. The arrangement: dose 3 mg/kg, route oral. The note with it: read-out: Drug uptake. In outline:
(§1)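 Collagen-arthritic Lewis rats given 3, 10 or 30 mg/kg p.o. once daily from day 15; blood levels measured on day 18 (third day of treatment) at 4, 8 and 24 h after dosing.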

Series [8] can be described thus: Drug uptake in blood of Lewis rat collagen-induced arthritis model at 30 mg/kg, po qd administered on day 15 post immunization measured at 8 hrs on day 18. The note with it: read-out: Drug uptake. The series is classed as ADME, organism-based. The arrangement: dose 30 mg/kg, route oral. Put shortly:
as §1

In series [9] the test system is Rattus norvegicus. Kind of series: In vivo inhibition of Syk in Lewis rat assessed as reduction in FcgR-induced SLP76 phosphorylation in peripheral blood monocytes at 3 to 30 mg/kg, po measured after 2 to 24 hrs. It is filed as functional, organism-based. The arrangement: route oral.
The species entered for series [10] is Rattus norvegicus. Briefly: Hepatotoxicity in rat assessed as single necrosis of hepatocytes measured for 4 weeks by GLP study. The series is classed as toxicity, organism-based, Hepatocyte. The note with it: 672 h.
The species entered for series [11] is Rattus norvegicus. Briefly: Hepatotoxicity in rat assessed as bile plugs measured for 4 weeks by GLP study. The series is classed as toxicity, organism-based. To be noted: in vivo, 672 h.
The species entered for series [12] is Canis familiaris. Briefly: Hepatotoxicity in dog assessed as single necrosis of hepatocytes measured for 4 weeks by GLP study. The series is classed as toxicity, organism-based, Canis lupus familiaris, Hepatocyte. The note with it: 672 h.
Series [13] is filed under the species Canis familiaris. Kind of series: Toxicity in dog assessed as prolongation of QT interval by telemetry study. The series is classed as organism-based, Canis lupus familiaris. To be noted: in vivo.
Series [14] is described as follows: Drug metabolism in liver microsomes (unknown origin). The series is classed as ADME.
Series [15] is filed under the species Rattus norvegicus. Briefly: Drug metabolism in rat. It is filed as ADME, organism-based. To be noted: in vivo.

Chain of Mitotic checkpoint serine/threonine-protein kinase BUB1 (O43683 whole entry): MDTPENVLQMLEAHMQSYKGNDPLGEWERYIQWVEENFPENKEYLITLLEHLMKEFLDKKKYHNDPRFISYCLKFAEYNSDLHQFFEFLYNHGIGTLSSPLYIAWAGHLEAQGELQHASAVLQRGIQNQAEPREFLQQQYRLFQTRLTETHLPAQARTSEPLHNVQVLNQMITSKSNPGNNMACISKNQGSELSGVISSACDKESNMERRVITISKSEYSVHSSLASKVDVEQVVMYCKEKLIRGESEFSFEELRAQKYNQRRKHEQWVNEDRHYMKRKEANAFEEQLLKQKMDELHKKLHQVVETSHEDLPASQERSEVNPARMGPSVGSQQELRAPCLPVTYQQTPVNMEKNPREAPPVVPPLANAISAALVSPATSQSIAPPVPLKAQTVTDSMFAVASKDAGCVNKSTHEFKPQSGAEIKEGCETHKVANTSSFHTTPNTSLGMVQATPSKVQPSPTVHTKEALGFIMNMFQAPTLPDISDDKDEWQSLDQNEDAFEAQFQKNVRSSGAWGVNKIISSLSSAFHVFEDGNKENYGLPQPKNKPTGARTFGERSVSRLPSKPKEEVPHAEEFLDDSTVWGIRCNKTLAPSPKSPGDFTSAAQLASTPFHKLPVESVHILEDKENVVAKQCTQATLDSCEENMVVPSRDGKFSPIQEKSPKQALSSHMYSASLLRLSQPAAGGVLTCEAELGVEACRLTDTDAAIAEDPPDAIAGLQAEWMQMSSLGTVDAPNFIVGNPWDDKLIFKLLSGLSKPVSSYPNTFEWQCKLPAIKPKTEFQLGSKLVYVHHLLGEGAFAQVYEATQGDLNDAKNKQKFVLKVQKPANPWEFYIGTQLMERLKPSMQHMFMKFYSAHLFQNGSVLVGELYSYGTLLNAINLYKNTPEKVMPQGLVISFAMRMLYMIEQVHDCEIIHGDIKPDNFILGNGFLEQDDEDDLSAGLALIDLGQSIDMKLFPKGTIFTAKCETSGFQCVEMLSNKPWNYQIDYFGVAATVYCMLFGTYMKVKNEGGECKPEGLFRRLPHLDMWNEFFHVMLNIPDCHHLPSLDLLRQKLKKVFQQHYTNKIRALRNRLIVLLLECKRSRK
Chain of hERG (KCNH2) (Q12809 whole entry): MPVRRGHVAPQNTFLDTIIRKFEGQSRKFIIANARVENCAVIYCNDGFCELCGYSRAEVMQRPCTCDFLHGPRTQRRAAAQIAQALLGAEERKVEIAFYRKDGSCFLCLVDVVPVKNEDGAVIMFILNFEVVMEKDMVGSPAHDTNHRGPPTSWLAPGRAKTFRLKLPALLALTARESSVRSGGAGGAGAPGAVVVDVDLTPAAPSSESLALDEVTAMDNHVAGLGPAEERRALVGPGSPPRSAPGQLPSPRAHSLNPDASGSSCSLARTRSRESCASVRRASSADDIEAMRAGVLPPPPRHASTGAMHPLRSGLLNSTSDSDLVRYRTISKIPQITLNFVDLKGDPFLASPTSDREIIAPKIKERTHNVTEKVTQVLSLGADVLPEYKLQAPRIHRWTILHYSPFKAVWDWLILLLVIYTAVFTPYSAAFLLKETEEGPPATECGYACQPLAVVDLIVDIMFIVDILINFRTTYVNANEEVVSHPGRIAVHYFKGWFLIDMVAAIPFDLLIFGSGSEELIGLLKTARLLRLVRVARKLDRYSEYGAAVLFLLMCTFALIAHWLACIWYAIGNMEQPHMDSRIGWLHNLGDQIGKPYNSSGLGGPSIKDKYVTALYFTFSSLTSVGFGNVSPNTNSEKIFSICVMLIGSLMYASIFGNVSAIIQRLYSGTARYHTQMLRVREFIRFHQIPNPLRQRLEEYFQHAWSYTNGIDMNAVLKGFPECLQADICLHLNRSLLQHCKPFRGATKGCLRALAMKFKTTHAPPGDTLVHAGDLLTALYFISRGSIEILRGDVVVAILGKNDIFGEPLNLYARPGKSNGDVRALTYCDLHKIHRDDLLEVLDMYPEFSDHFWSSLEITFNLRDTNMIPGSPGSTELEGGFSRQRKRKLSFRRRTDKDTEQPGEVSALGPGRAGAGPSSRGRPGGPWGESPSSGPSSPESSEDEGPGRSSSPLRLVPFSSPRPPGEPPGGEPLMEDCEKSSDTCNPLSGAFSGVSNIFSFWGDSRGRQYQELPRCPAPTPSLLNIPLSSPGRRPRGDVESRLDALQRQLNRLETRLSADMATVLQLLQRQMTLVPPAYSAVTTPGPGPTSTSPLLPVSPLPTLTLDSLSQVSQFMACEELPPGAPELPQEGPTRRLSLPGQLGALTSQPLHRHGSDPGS

On to `NC(=O)c1nnc(N[C@@H]2CCCC[C@@H]2N)nc1Nc1cccc2cc[nH]c12`, for which the inhibition (commonly the share of the control response that was lost under treatment) at 10 µM at hERG (KCNH2) came to 0%. Moreover, the AUC/dose in the series with Rattus norvegicus [1] worked out at 1459 nM·h. In addition, the Kd (as a rule, the constant that tells how readily two partners part at equilibrium) turned out to be 240 nM in series [2], 140 nM in series [3] and 110 nM in series [4]. The IC50 (in general, the point on the concentration scale where inhibition reaches its midpoint) in series [5] was determined as 2530 nM; with Rattus norvegicus [9], 189 nM. The Vd in [6] amounted to 6.8 L/kg. Further, the values for the concentration at 8 h in series [7] and in [8] were 65 nM and 1720 nM, respectively. The Activity result is recorded as “Toxic” in the series filed under Rattus norvegicus [10], “Toxic” in the series listed under Rattus norvegicus [11], “Toxic” in the series filed under Canis familiaris [12] and “Non-toxic” in the series listed under Canis familiaris [13]. Moreover, the Drug metabolism result (in series [14]; in the series listed under Rattus norvegicus [15]) was “metabolite_notdetected” each time.
